From ChEMBL document CHEMBL1148398, “Design, synthesis, and biological evaluation of thio-containing compounds with serum HDL-cholesterol-elevating properties” (2004)

Key:
Type in all cases: functional
Rattus norvegicus [1] = test: Percent change in low-density lipoprotein cholesterol following oral administration of compound in normal chow-fed rats at 100 mg/kg/day for 4 days
Method in brief: (§1)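 Chow-fed male Sprague–Dawley CD rats, 60–80 g, gavaged 100 mg/kg/day for 4 days in 1.3% Tween 80/0.25% CMC. Fasted overnight, bled 24 h after the last dose. Total cholesterol and glycerol-blanked triglycerides read enzymatically; lipoproteins by FPLC with cholesterol per fraction. % change versus control; six per group, p < 0.05.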

Rattus norvegicus [2] = test: Percent change in high-density lipoprotein cholesterol following oral administration of compound in normal chow-fed rats at 100 mg/kg/day for 4 days; method in brief: as §1
Rattus norvegicus [3] = test: Percent change in high-density lipoprotein cholesterol in hypercholesterolemic rats dosed at 100 mg/kg/day for 8 days
Rattus norvegicus [4] = test: Percent change in triglycerides in hypercholesterolemic rats at a dose of 100 mg/kg/day for 8 days
Rattus norvegicus [5] = test: Percent change in very low-density lipoprotein cholesterol following oral administration of compound in normal chow-fed rats at 100 mg/kg/day for 4 days; method in brief: as §1
Rattus norvegicus [6] = test: Percent change in triglycerides following oral administration of compound in normal chow-fed rats at 100 mg/kg/day for 4 days; method in brief: as §1
Rattus norvegicus [7] = test: Percent change in total plasma cholesterol in hypercholesterolemic rats dosed at 100 mg/kg/day for 8 days
Rattus norvegicus [8] = test: Percent change in total plasma cholesterol following oral administration of compound in normal chow-fed rats at 100 mg/kg/day for 4 days; method in brief: as §1

Row | SMILES | Change (Rattus norvegicus [1]) | Change (Rattus norvegicus [2]) | Change (Rattus norvegicus [3]) | Change (Rattus norvegicus [4]) | Change (Rattus norvegicus [5]) | Change (Rattus norvegicus [6]) | Change (Rattus norvegicus [7]) | Change (Rattus norvegicus [8])
1 | CCN1CCC(=O)N(c2ccccc2C(C)C)C1=S | 9.8% | 67.8% | 108% | -31% | 35.2% | -12.4% | 44% | 59.2%
2 | CCN1CC(=O)N(C2CCCCC2)C1=S | – | – | 5.4% | 28% | – | – | -7.4% | –
3 | O=C1CN(Cc2ccccc2)C(=S)N1c1c(Cl)cccc1Cl | – | – | -2.2% | -54% | – | – | 25.3% | –
4 | C#CCN1CC(=O)N(c2c(C)cccc2C)C1=S | 27.9% | 85.1% | 325% | 0% | -23% | -48.5% | -15% | 98%
5 | CN1CC(=O)N(c2c(Cl)cccc2Cl)C1=S | 39.6% | 109.3% | 92% | -43% | -3.3% | -33.3% | 4.6% | 83.9%
6 | COC(=O)CCN1CC(=O)N(c2ccc(Cl)cc2C)C1=S | – | – | 27% | -32% | – | – | 14% | –
7 | CCN1CC(=O)N(c2c(C)cccc2C)C1=S | 43.8% | 93.6% | 181% | -23% | 13% | -12.8% | -28% | 106.7%
8 | CCN1CC(=O)N(c2cc(C)ccc2C)C1=S | -8.3% | 31.9% | 124% | -6% | 31.3% | -2.5% | 49% | 26.4%
9 | CCN1C(=S)N(c2cc(Cl)ccc2C)C(=O)C1c1ccccc1 (centres undefined) | – | – | 187% | 76% | – | – | 60% | –
10 | CN1CC(=O)N(c2ccccc2)C1=S | – | – | 66% | 10% | – | – | 25% | –
11 | Cc1ccc(Cl)cc1N1C(=O)C(C)N(C)C1=S (centres undefined) | 800% | 67.9% | 220% | -58% | 134.7% | 207.2% | -8% | 276.5%
12 | CCN1CC(=O)N(c2ccc(F)cc2)C1=S | – | – | 59% | -18% | – | – | 78% | –
13 | CON1CC(=O)N(c2cc(Cl)ccc2C)C1=S | 87.5% | 102.4% | 160% | -62% | 249.5% | -10.8% | 41% | 134.4%
14 | CCN1CCC(=O)N(c2ccccc2F)C1=S | -4% | 55.3% | 72% | -26% | 20.1% | -4% | 21% | 48.7%
15 | CN1OCC(=O)N(C(c2ccccc2)c2ccccc2)C1=S | 43.8% | 33.7% | 60% | 9% | -29.3% | -44.1% | 22% | 17.6%
16 | CCN1C(=O)C(=O)N(c2cc(Cl)ccc2C)C1=S | 71.9% | 87.6% | 242% | -22% | 67.3% | – | 32% | 123.4%
17 | CN1CC(=O)N(C(c2ccccc2)c2ccccc2)C1=S | – | – | 57% | 92% | – | – | 3.4% | –
18 | CCN1CCCC(=O)N(c2cc(Cl)ccc2C)C1=S | – | – | 50% | 14% | – | – | 7% | –
19 | CN1OCC(=O)N(c2ccc(C(C)(C)C)cc2)C1=S | 2.6% | 61.6% | 170% | -51% | 176.5% | -24.6% | 2% | 62%
20 | CCN1CC(=O)N(c2ccccc2C(F)(F)F)C1=S | -13.3% | 103.5% | 116% | 35% | 52.6% | -6.3% | 18% | 67.2%
21 | CCN1CC(=O)N(CCc2ccc(F)cc2)C1=S | – | – | 49% | -17% | – | – | -8.8% | –
22 | CCN1C(=S)N(c2c(Cl)cccc2Cl)C(=O)C1c1ccccc1 (centres undefined) | – | – | 39% | 25% | – | – | 18% | –
23 | CCN1CC(=O)N(CCc2ccccc2)C1=S | – | – | 30% | 6% | – | – | -14% | –
24 | CC(C)c1ccccc1N1C(=O)CON(C)C1=S | 32.1% | 98.2% | 95% | -16% | -8.3% | -52.7% | 0% | 92.4%
25 | CN1CC(=O)N(CCc2ccc(Cl)cc2)C1=S | – | – | -15.5% | 24% | – | – | -10.2% | –
26 | CN1CC(=O)N(c2ccc3c(c2)CCC3)C1=S | -40.3% | 46% | 112% | -26% | 26.3% | -0.9% | -3% | 26%
27 | Cc1cccc(Cl)c1N1C(=O)CN(c2ccccc2)C1=S | – | – | 39% | 16% | – | – | 2.2% | –
28 | CCN1CC(=O)N(c2ccc(N(C)C)cc2)C1=S | – | – | 49% | -41% | – | – | 123% | –

Row | SMILES | Change (Rattus norvegicus [1]) | Change (Rattus norvegicus [2]) | Change (Rattus norvegicus [3]) | Change (Rattus norvegicus [4]) | Change (Rattus norvegicus [5]) | Change (Rattus norvegicus [6]) | Change (Rattus norvegicus [7]) | Change (Rattus norvegicus [8])
29 | CCN1CC(=O)N(c2cc(Cl)ccc2OC)C1=S | – | – | 39% | 51% | – | – | 24% | –
30 | CCN1C(=S)N(c2c(Cl)cccc2Cl)C(=O)C1(C)C | – | – | -18% | -19% | – | – | -16% | –
31 | CCN1CC(=O)N(c2c(Cl)cccc2Cl)C1=S | 6.8% | 60.2% | 142% | -37% | 0% | -35.8% | 53.4% | 57%
32 | CCN1CCC(=O)N(c2cc(Cl)ccc2C)C1=S | – | – | 76% | 44% | – | – | 53% | –
33 | CCN1C(=S)N(c2c(C)cccc2C)C(=O)C1(C)C | – | – | -2% | 17% | – | – | 13% | –
34 | CCN1C(=S)N(c2c(C)cccc2Cl)C(=O)C1(C)C | – | – | -5% | -22% | – | – | 16% | –
35 | CCN1C(=S)N(c2cc(Cl)ccc2C)C(=O)C1(C)C | – | – | -9% | 15% | – | – | 0% | –
36 | CCN1C(=O)C(=O)N(c2ccc(F)cc2)C1=S | – | – | 23% | -48% | – | – | 44% | –
37 | CN1CC(=O)N(Cc2ccccc2Cl)C1=S | – | – | 23% | 11% | – | – | 14% | –
38 | Cc1ccc(Cl)cc1N1C(=O)CN(C)C1=O | – | – | -8% | -7% | – | – | 37% | –
39 | CCN1CC(=O)N(c2ccccc2SC)C1=S | – | – | 60% | -8% | – | – | 13% | –
40 | CCN1C(=S)N(c2ccc(F)cc2)C(=O)C1c1ccccc1 (centres undefined) | – | – | 67% | 35% | – | – | 31% | –
41 | CN1CC(=O)N(c2cccnc2)C1=S | – | – | 29% | 150% | – | – | -11.4% | –
42 | CN1CC(=O)N(CCCCc2ccccc2)C1=S | – | – | -21% | 41% | – | – | -4.3% | –
43 | CCc1cccc(C)c1N1C(=O)CCN(CC)C1=S | – | – | 60% | 2% | – | – | 52% | –
44 | CCN1CC(=O)N(c2cc(Cl)ccc2C)C(=S)C1 | – | – | 10% | -27% | – | – | 28% | –
45 | CCN1CCC(=O)N(c2ccc(C)cc2C)C1=S | – | – | -3% | 2% | – | – | 27% | –
46 | CCN1CC(=O)N(c2ccc3ccccc3c2)C1=S | – | – | 65% | -33% | – | – | -18.1% | –
47 | CCN1CC(=O)N(c2cc(Cl)ccc2C)/C1=N/C#N | – | – | 17% | -25% | – | – | 15% | –
48 | CCN1CCCC(=O)N(c2ccc(Cl)cc2C)C1=S | – | – | 15% | -15% | – | – | 58.8% | –
49 | CCCCN1CC(=O)N(c2c(C)cccc2Cl)C1=S | – | – | 53% | -38% | – | – | 30% | –
50 | CCN1CC(=O)N(c2cc(C)c(C)cc2C)C1=S | – | – | 112% | -11% | – | – | 39% | –
51 | Cc1ccc(Cl)cc1N1C(=O)C(=O)N(C)C1=S | – | – | 196% | -26% | – | – | 44% | –
52 | CN1CC(=O)N(CCN2CCCCC2)C1=S | – | – | -40% | 33% | – | – | -3.3% | –
53 | CCc1cccc(C(C)C)c1N1C(=O)CCN(CC)C1=S | – | – | 34% | -11% | – | – | 2% | –
54 | CCN1CCC(=O)N(c2c(Cl)cccc2Cl)C1=S | – | – | 16% | -6% | – | – | 42% | –
55 | Cc1ccc(CCN2C(=O)CN(C)C2=S)cc1 | – | – | -26.6% | 27% | – | – | -11% | –
